The structures appear in SMILES notation. Converted amounts (≈) assume the structure as drawn.

Data set [1] is described as follows: Hemolytic activity against human RBC after 1 hr. Format: ADME, cell-based, Erythrocyte. To be noted: red blood cells (erythrocytes). The essentials: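 Human red blood cells were exposed to the test compound at a range of concentrations in phosphate-buffered saline for 1 h at 37°C. Hemolysis was referenced to 2% Triton X-100, taken as 100% hemolysis. The value reported is the concentration that lyses 50% of RBCs.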

Data set [2] is described as follows: Cmax in CD1 mouse at 25 mg/kg, po administered as single dose by LC/MS-MS analysis. Format: ADME, organism-based. Set-up: dose 25 mg/kg, route oral. To be noted: in vivo. The essentials:
(§1)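 Uninfected CD-1 mice (n=2 per compound), single oral dose 25 mg/kg as a solution in 5% DMA/65% PEG300/30% D5W. Blood taken at 30 min, 1, 3, 5 h and plasma separated by centrifugation. Lungs taken at 5 h and homogenized in ~5 volumes PBS. Levels measured by LC/MS-MS after acetonitrile/methanol protein precipitation with verapamil internal standard. AUC and Cmax calculated from mean concentrations.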

The test system of data set [3] is Mus musculus. In words: Toxicity in CD1 mouse at 25 mg/kg, po administered as single dose by LC/MS-MS analysis. Format: organism-based. To be noted: in vivo. The essentials: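 Uninfected CD-1 mice (n=2 per compound) received a single oral 25 mg/kg dose as a solution in 5% DMA/65% PEG300/30% D5W. Tail-bleed blood was taken at 30 min, 1, 3 and 5 h and spun to plasma. Lungs were taken at 5 h and homogenized in about 5 volumes of PBS. Samples were acetonitrile/methanol-precipitated with verapamil internal standard and quantified by LC-MS/MS against standard curves in drug-free CD1 plasma.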

A short description of data set [4]: Plasma concentration in CD1 mouse at 25 mg/kg, po administered as single dose measured at 5 hrs post dose by LC/MS-MS analysis. Format: ADME, organism-based. In outline: as §1
A short description of data set [5]: Drug uptake in lung of Mycobacterium tuberculosis H37Rv infected BALB/c mouse at 100 mg/kg administered 6 days per week for 4 weeks via oral gavage. Format: ADME, organism-based. Conditions: in vivo, read-out: Drug uptake.
In data set [6] the test system is Mycobacterium tuberculosis. In words: Antimycobacterial activity against Mycobacterium tuberculosis H37Rv ATCC 27294 after 7 days by broth dilution method. Format: functional. Conditions: H37Rv ATCC 27294, 168 h.
Data set [7] is described as follows: Drug uptake in lungs of CD1 mouse at 25 mg/kg, po administered as single dose measured at 5 hrs post dose by LC/MS-MS analysis. Format: ADME, organism-based. Conditions: lung, read-out: Drug uptake. In outline: as §1
Data set [8] in a line: Half life in rat liver microsomes at 1 uM preincubated for 5 mins followed by NADPH addition measure up to 45 mins by LC-MS analysis. Format: ADME, microsome. Conditions: 0.75 h. The essentials:
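Male rat liver microsomes, incubated 45 min at 37°C. Half-life reported as mean ± SD.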
For orientation: Microsomes from liver hold many membrane-bound enzymes, among them those of drug oxidation.

Data set [9] is described as follows: Ratio of drug level in CD1 mouse lung to plasma at 25 mg/kg, po administered as single dose measured at 5 hrs post dose by LC/MS-MS analysis. Format: ADME, organism-based. In outline:
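Blood taken at 30 min, 1, 3, 5 h and plasma separated by centrifugation. Lungs taken at 5 h and homogenized in ~5 volumes PBS. Levels measured by LC/MS-MS after acetonitrile/methanol protein precipitation with verapamil internal standard. AUC and Cmax calculated from mean concentrations.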

Data set [10] deals with Mus musculus. In words: Acute toxicity in BALB/c mouse at 100 mg/kg administered via oral gavage for 3 days measured over 7 days. Format: organism-based. To be noted: in vivo, 168 h. In outline:
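BALB/c mice, 3 per group, oral gavage at 100 mg/kg in 200 μL of equal volumes PEG400 and 5% glucose. Dosed on three consecutive days, then monitored 7 days. Euthanized by CO2 and examined for gross pathological changes.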

Data set [11] relates to Mus musculus. In words: AUC in CD1 mouse at 25 mg/kg, po administered as single dose by LC/MS-MS analysis. To be noted: in vivo. Format: ADME, organism-based. The essentials: as §1
For a further data set, the system named is Vero C1008. In words: Cytotoxicity against African green monkey Vero E6 cells assessed as cell growth inhibition after 48 hrs by celltitre 96 aqueous one-based assay. To be noted: Chlorocebus sabaeus, Vero C1008, 48 h.
In data set [12] the test system is Mycobacterium tuberculosis. In words: Bactericidal activity against Mycobacterium tuberculosis H37Rv ATCC 27294 after 5 days. Format: functional. To be noted: H37Rv ATCC 27294, 120 h, read-out: MBC99.9.
Data set [13] relates to Mycobacterium tuberculosis. In words: Loebicidal activity against nutrient-starved nongrowing Mycobacterium tuberculosis H37Rv ATCC 27294 assessed as 1000 fold reduction in CFU after 7 days. Format: functional. The essentials: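 Mtb H37Rv nutrient-starved, non-growing bacilli prepared from a roller-bottle culture. 1 mL at OD600 = 0.05 exposed to a range of concentrations for 7 days at 37°C, 80 rpm. CFU counted on 7H10 agar. LCC99.9 is the 1000-fold reduction versus drug-free inoculum at time zero.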

Data set [14] relates to Mycobacterium tuberculosis. In words: Bactericidal activity against Mycobacterium tuberculosis H37Rv ATCC 27294 assessed as 1000 fold reduction in CFU after 7 days. To be noted: H37Rv ATCC 27294, 168 h, read-out: MBC99.9. Format: functional. The essentials: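 BCG ran 5 days at 37°C, 110 rpm; H37Rv ran 7 days at 37°C, 80 rpm. CFU counted on 7H10 agar. MBC99.9 is the 1000-fold CFU reduction versus inoculum at time zero. Average of 2 or more determinations.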

The term HC50 denotes the concentration giving 50% haemolysis. The Cmax is the peak of the concentration-time curve. One may read the MIC50 as the lowest concentration that inhibits either 50% of growth or 50% of the strains tested, depending on the study. The term MIC90 denotes the lowest concentration that inhibits either 90% of growth or 90% of the strains tested, depending on the study. A word on the Kp: it is the ratio of the level in a tissue or fluid to that in plasma or blood. In general, AUC refers to the area under the concentration-time curve, a measure of exposure. On to `CCCCCCCCn1cc(CN2CCC3(CC2)OCCO3)c2ccc(OC)cc21`, for which the HC50 at 1 h in [1] stood at 75 µM. Besides, the highest level in data set [2] (Cmax) was 0.042 µg/mL. In addition, the Activity entry in the data set on Mus musculus [3] and in the data set with Mus musculus [10] was “Non-Toxic” throughout. Moreover, the concentration at 5 h in data set [4] is 0.033 µg/mL; in data set [7], 468 ng/g. In data set [5], the concentration is 1 µM. The MIC50 in data set [6] came out at 1.2 µM (≈ 0.498 µg/mL). This compound registered an MIC90 in [6] of 2.3 µM (≈ 0.954 µg/mL). Besides, the t1/2 in [8] was determined as 17.4 min. Besides, the Kp at 5 h in data set [9] was found to be 14.2. The AUC in the data set with Mus musculus [11] was 0.173 µg·h/mL.

A word on the IC50: it is the concentration at which inhibition is half-maximal. What is called ΔTm is the change in melting temperature against a reference sample. Regarding `CCCCCCCCn1cc(CN2CCC3(CC2)OCCCO3)c2ccc(OC)cc21`, in data set [1], the HC50 at 1 h turned out to be 64 µM. In addition, in data set [2], the Cmax worked out at 0.0648 µg/mL. In addition, the IC50 with Vero C1008 amounted to 29 µM. The Activity entry in the data set on Mus musculus [3] and in the data set on Mus musculus [10] was “Non-Toxic” throughout. Besides, the MBC in data set [12] and in data set [14] was 3.2 µM (≈ 1.37 µg/mL) each time. In data set [4], this compound returned a concentration at 5 h of 0.0585 µg/mL. Besides, the concentration in data set [5] is 3 µM. The compound also came in with an MIC50 in data set [6] of 0.44 µM (≈ 0.189 µg/mL). The compound also returned an MIC90 in [6] of 0.76 µM (≈ 0.326 µg/mL). In data set [13], the LCC99 came to 18 µM. In data set [8], this compound gave a t1/2 of 27.7 min. Further, the ΔTm in the data set on Lipid bilayer is 4 °C. Also, the AUC in the data set with Mus musculus [11] turned out to be 0.282 µg·h/mL.

As for `CCCCCCCCn1cc(CN2CCC3(CC2)OCCCS3)c2ccc(OC)cc21`, the HC50 at 1 h in data set [1] was more than 300 µM. In data set [2], this compound gave a Cmax of 0.0606 µg/mL. The IC50 in the data set on Vero C1008 came to 39 µM. Besides, in the data set on Mus musculus [3], the Activity entry is on record as “Non-Toxic”. In addition, the MBC in data set [12] and in data set [14] was 3.2 µM (≈ 1.42 µg/mL) throughout. The values for the concentration at 5 h in data set [4] and in data set [7] were 0.0552 µg/mL and 1600 ng/g, respectively. The MIC50 in data set [6] was found to be 0.5 µM (≈ 0.222 µg/mL). Moreover, the MIC90 in data set [6] amounted to 0.8 µM (≈ 0.356 µg/mL). Also, the LCC99.9 in data set [13] was less than 18 µM. The compound also had a t1/2 in [8] of 32.9 min. Also, the Kp at 5 h in [9] was found to be 28.9. The ΔTm in the data set on Lipid bilayer is 4 °C. In the data set on Mus musculus [11], this compound returned an AUC of 0.224 µg·h/mL.

Values taken from ChEMBL document CHEMBL4145615, “Indolyl Azaspiroketal Mannich Bases Are Potent Antimycobacterial Agents with Selective Membrane Permeabilizing Effects and in Vivo Activity” (J Med Chem, 2018).
